The values below come from the EternaBench riboswitch data.

A word on the apparent Kd: it is the concentration giving half-maximal binding under the conditions of the assay.

The data set relates to MS2 coat protein. In words: apparent Kd, MS2 coat protein; higher = weaker binding; RNA-MaP array; FMN 200 µM where present. A digest of the protocol: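 Stalled E. coli RNA polymerase transcribed each design on Illumina sequencing-chip clusters. The clusters were titrated with SNAP-549-labelled MS2 coat protein, starting at 0.7 or 1.5 nM and doubling up to 3 µM, first without ligand and then with constant ligand, in 100 mM Tris-HCl pH 7.5, 80 mM KCl, 4 mM MgCl2, BSA, DTT, yeast tRNA and Tween-20. Green signal was normalised to red-channel RNA signal and to the control-cluster median Fmax. The apparent Kd is the median of filtered binding-curve fits made for each cluster.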

Setting [1] is: designed as: ON switch for flavin mononucleotide, no ligand.
Where [2] appears, read: ligand present: flavin mononucleotide, designed as: ON switch for flavin mononucleotide.
The mark [3] stands for this setting: designed as: OFF switch for flavin mononucleotide, no ligand.
[4] abbreviates: ligand present: flavin mononucleotide, designed as: OFF switch for flavin mononucleotide.

As for “GGAGCCGGUACUGAGGAUAUUCAUAUUAAAACAUGAGGAUCACCCAUGUAGGCCAGAAGGCCUUGGGAGAAGGCGGACCAGCUCG”, the “apparent Kd” value under setting [1] came out at 463 nM and the “apparent Kd” value under setting [2] was found to be 32.8 nM.

In the case of “AUCUUCGGAGGAUAUUCUCCGUCACACAUGAGGAUCACCCAUGUCAUUCGAAUGGGUUCGGAAGAAGGUCGAAGGU”, the “apparent Kd” value is, setting by setting: under setting [3], 236 nM; under setting [4], 171 nM.

As to “CUGUCGAUAUCAGGAUAUCGUUUACAUACAUGAGGAUCACCCAUGUAGAUGAUCAGCCUAAUAUACGAGAAGGGAUAUCGAUAG”, the “apparent Kd” value came to 9.26 nM under setting [1] and 8.59 nM under setting [2].

For the sequence “AGAGUGAUUACCUCGGUCCCACAUGAGGAUCACCCAUGUAACAAGGAUAUCGCUCCAAAUGGAAGUGAGAAGGUGUCUCAUGUC”, the “apparent Kd” value stood at 27.8 nM under setting [3] and 42.2 nM under setting [4].

On to “GUGUACGAAGGAUAUACAUGAGGAUCACCCAUGUGAAUAAGAUAGAAUAAGAUAAAGUGUAGAAGGUCGAGUGU”, for which the “apparent Kd” value is, setting by setting: under setting [3], 33 nM; under setting [4], 29.4 nM.

For “AUCGUGUUAGGAUAUACACGACGCUGGGUAGCUAGCGGAGGGUAGAAGGGACAUGAGGAUCACCCAUGUUCGGG”, the “apparent Kd” value by setting is: under setting [3], 157 nM; under setting [4], 282 nM.

Regarding “AAAGGUUGAGGAUAUGCGUGGAAAAAGUGUAUUCAAAAAAAACAUGAGGAUCACCCAUGUAGAAGGCGACCAAA”, the “apparent Kd” value under setting [3] stood at 93.6 nM and the “apparent Kd” value under setting [4] turned out to be 245 nM.

With “UUCCUGUCAGGAUAUGACUAGAUGCACGUUAGUGUGUUUACUUAGAAGGGACAUGAGGAUCACCCAUGUAUUCC”, the “apparent Kd” value reads like this: under setting [3], 26.2 nM; under setting [4], 24.3 nM.

“GUGUCUUGGGAGAAGGCCGAUAGCAAAGCUAUCGGAGGAUAUUCAUACCGGAAACGGACAUGAGGAUCACCCAUGUGGCACAAA”: the “apparent Kd” value by setting is: under setting [1], 1130 nM; under setting [2], 36.8 nM.

Consider “CAGGAGAACACAGGAUAUCCGUAAAACAUGAGGAUCACCCAUGUUUGUGGCCCGCCAGGGCUGACGGAGAAGGGUGACUCGCAC”, for which the “apparent Kd” value amounted to 6.69 nM under setting [1] and 5.61 nM under setting [2].

On to “GGGUACAUCGGAGGAUAUCAUGUAAAUACAUGAGGAUCACCCAUGUCGAUGGAGACAUCGGAGGUUGAGAAGGCCGAUGUACCG”, for which the “apparent Kd” value was determined as 961 nM under setting [1] and 18.5 nM under setting [2].

As to “UUAUGUUUUGUAGGAUAUCAUUAGUUUUGUAUUUUAAUUGUAAUUUAGAUAUGAGAAGGACAUUUACAUGAGGAUCACCCAUGU”, the “apparent Kd” value under setting [3] came out at 20.3 nM and the “apparent Kd” value under setting [4] came to 14.2 nM.

As for “CGCUACUACCAGAAGGACAUGAGGAUCACCCAUGUAGGAUAUGGGUUACACGUUCCUGUGAAUUGUUACUACGCUACGUAUGCG”, the “apparent Kd” value runs as follows: under setting [1], 401 nM; under setting [2], 21.5 nM.

For “GAGCUAUGAGGAUAUGCAUAUAUGCGGUUUCGUGUGGUACUACAUGAGGAUCACCCAUGUAGAAGGCGUGGCAG”, the “apparent Kd” value came out at 16 nM under setting [3] and 17.5 nM under setting [4].

Turning to “GUCAGCUCGUGAGGAUAUACAACAUUGCUUCGGCAGUGUAUUAAGAUCACAUGAGGAUCACCCAUGUAGAAGGCACGAGCUGAU”, the “apparent Kd” value runs as follows: under setting [3], 14.1 nM; under setting [4], 243 nM.

Take “GGGUGACAUGAGGAUCACCCAUGUGAGGAUAUCUGGAUACUCUUUAUUUUAGAUAUCCAGAGAAGGCACACCCU”: the “apparent Kd” value runs as follows: under setting [3], 501 nM; under setting [4], 306 nM.

As to “AGUGACUACGUAGGAUAUUAAUUCAUGGACUACAUGAGGAUCACCCAUGUUUAUUUAACAUCAGCUGAGAAGGACGUGGUCACA”, the “apparent Kd” value under setting [1] was determined as 28.1 nM and the “apparent Kd” value under setting [2] worked out at 10.6 nM.

For the sequence “GGAUUUCCUGAGGAUAUUGCAUCACCCGAUUUAUAAGAAGGCAGAACAUGAGGAUCACCCAUGUGGGUCUCCGG”, the “apparent Kd” value runs as follows: under setting [3], 18.9 nM; under setting [4], 23.1 nM.

In the case of “UAUAUAUAGUAAGGAUAUGUAAUUGUUUUAUAAACAGAAGGUACUGACAUGAGGAUCACCCAUGUUUUAGUGUGGGCAUGUAGA”, the “apparent Kd” value came to 57.4 nM under setting [3] and 78.8 nM under setting [4].

In the case of “UACUGACAUGAGGAUCACCCAUGUGAGGAUAUUCUCCUGCUAAAUUAAUGGUGGGUGUGAAGAAGGCACAAGGA”, the “apparent Kd” value runs as follows: under setting [3], 37.3 nM; under setting [4], 120 nM.

Consider “UUCGAGUAGCAAGGAUAUCUUAUUUAGAUUUUAAGAGAAGGUGCUUCACAGCUACAUGAGGAUCACCCAUGUCUUUCUUCUUAU”, for which the “apparent Kd” value runs as follows: under setting [1], 35.6 nM; under setting [2], 26.3 nM.

As for “GGGUGAGACGAGAAGGGAUUUUCACAUGAGGAUCACCCAUGUCGAGUAGUCAGGAUAUCGGGCCAUGAUUACCCUAUAGAAGAC”, the “apparent Kd” value came out at 298 nM under setting [1] and 70.5 nM under setting [2].

Regarding “AAUUGACACGUAGGAUAUCGAUCUAUAUUAACUCGAGAAGGACGUACAUGAGGAUCACCCAUGUUUAAUGGAGUAGAUAAGUUG”, the “apparent Kd” value is, setting by setting: under setting [3], 102 nM; under setting [4], 289 nM.

Turning to “AGUAACAGAGGAUAUACUGUUUUAUGUGUUUGUUAUUUUAAACAUGAGGAUCACCCAUGUAGAAGGCUGAAUGA”, the “apparent Kd” value runs as follows: under setting [3], 27.1 nM; under setting [4], 25.3 nM.

Turning to “ACUCCUCCUGUUAGGAUAUGCAUCGGGCUUCCGCAGCAGAAGGAACAUGAGGAUCACCCAUGUCAAAUAAAAUC”, the “apparent Kd” value came to 19.6 nM under setting [3] and 155 nM under setting [4].

Regarding “GACGGAUGUAUAGGAUAUGCUGAGGAAUACUCAGCAGAAGGAUACAUGAGGAUCACCCAUGUAAUAAUAAUAAUAAUAACCGUC”, the “apparent Kd” value runs as follows: under setting [3], 12.4 nM; under setting [4], 27.5 nM.

For “GUGUACAGAGGAUAUACAUGAGCAUGGAAACAUGCAACUUCACAUGAGGAUCACCCAUGUAGAAGGCUGUACAC”, the “apparent Kd” value runs as follows: under setting [3], 25.1 nM; under setting [4], 111 nM.

Take “UUUGCAUACCGAGGAUAUUCAUAUAAUAAAUAAACAUGAGGAUCACCCAUGUGGCGAAAGCCUAGGGAGAAGGCGGAAUGCUUU”: the “apparent Kd” value is 162 nM under setting [1] and 30.1 nM under setting [2].

For the sequence “GCCUUAUCCGUCAGGAUAUACAGCCGUUAGUUGUUGUAGAAGGGACAUGAGGAUCACCCAUGUACGUACCAUUG”, the “apparent Kd” value by setting is: under setting [3], 18.7 nM; under setting [4], 30.7 nM.

Turning to “GCAGGAUAAGUGAGGAUAUACCUAUGGAUACAUAGGUAGAAGGUACAUGAGGAUCACCCAUGUUCCUUACCUGC”, the “apparent Kd” value under setting [3] stood at 11.9 nM and the “apparent Kd” value under setting [4] was 13.4 nM.

For the sequence “GUGUAGUGAGGAUAUACAUGAGGAUCACCCAUGUGAAUAAGAUAGAAUAAGAUAAAGUGUAGAAGGCAUAGUGU”, the “apparent Kd” value is, setting by setting: under setting [3], 40.2 nM; under setting [4], 31.5 nM.

Consider “AUUGUUCGAGAGAAGGGAACAUGAGGAUCACCCAUGUUACCUCACCCGGUGACGGAACUCCAAGUUCAGGAUAUCUCGAGCGAU”, for which the “apparent Kd” value under setting [3] was 7.64 nM and the “apparent Kd” value under setting [4] was found to be 16 nM.

Turning to “GACAUGAGGAUCACCCAUGUACAGAUAGAGGAACUCUAAUUGAGAAGGGACUUGAAACAAUCAUGUCAGGAUAUCAGUGGCGAC”, the “apparent Kd” value by setting is: under setting [1], 86.7 nM; under setting [2], 41 nM.

For “CCGUCAAUCGAGAAGGGCCUAUGUGCUACAUCGGCAGGAUAUCGACAUGAGGAUCACCCAUGUUGGCGAUCCUUUUUGGCGGAC”, the “apparent Kd” value by setting is: under setting [3], 156 nM; under setting [4], 24.1 nM.

Take “UUUAUUAGUUAGAAGGCUUGAUGAAUUACAAUAGACAUGAGGAUCACCCAUGUGUAUUCAUGUCAAGAGGAUAUAGUCAUAUAU”: the “apparent Kd” value under setting [1] stood at 13.7 nM and the “apparent Kd” value under setting [2] came to 6.54 nM.

With “GGAAAACAUGAGGAUCACCCAUGUGAGGAUAUCGAUGUCCAGAGAGAGGUGCGGGACUCGAGAAGGCACUUGGA”, the “apparent Kd” value under setting [3] was found to be 44.5 nM and the “apparent Kd” value under setting [4] was found to be 87.5 nM.

With “AUCCAGGUAACAUGAGGAUCACCCAUGUUCCUUCGCUCUGGCGAGGAUAUGAAGGGAUUGUCCCAUCAGAAGGCGCAUGGGUGC”, the “apparent Kd” value was found to be 46.7 nM under setting [1] and 57.5 nM under setting [2].

In the case of “ACAUACAUUCGAGGAUAUCGGUGAACAAAUUAACGAGAAGGCGAUAUAAUUUUUAAUCUUAUGAACAUGAGGAUCACCCAUGUA”, the “apparent Kd” value by setting is: under setting [1], 22.3 nM; under setting [2], 20.4 nM.

“UUUAUGUGAGGAUAUCAGUAGUAAAAAAAUAAAAUUACUACUGAGAAGGCACAUGAGGAUCACCCAUGUCCUUC”: the “apparent Kd” value is 18.6 nM under setting [3] and 20 nM under setting [4].

In the case of “GACUAGGCAGGAUAUACAUGAGGAUCACCCAUGUGUCUGCGUUAAGCACGUGAAGACGGUAGAAGGGCCUUCAC”, the “apparent Kd” value by setting is: under setting [3], 11.6 nM; under setting [4], 13.5 nM.

In the case of “UCUACGCGAAUCAAGAUGGAUAGCACAUGAGGAUCACCCAUGUAGGAUAUGCUACACAAAGUGUAGCAGAAGGACAAGCGUAGA”, the “apparent Kd” value reads like this: under setting [3], 26.5 nM; under setting [4], 38.3 nM.

Regarding “AUAUUGUGAGGAUAUCAGGUGUGCUAGCGUACUGGUACAUCUGAGAAGGCACAUGAGGAUCACCCAUGUUUCUU”, the “apparent Kd” value is, setting by setting: under setting [3], 15.6 nM; under setting [4], 39.6 nM.

With “CUGACGGCAGGAUAUACAUGAGGAUCACCCAUGUAAAUUUUUCGUUUACCUUGACCGUGUAGAAGGGCCCAACC”, the “apparent Kd” value under setting [3] came to 14.8 nM and the “apparent Kd” value under setting [4] was found to be 14.7 nM.

As to “ACUUAUGAAGGAUAUACUAGCGACAUGCACUCAACACACGCACAUGAGGAUCACCCAUGUAGAAGGUCAAACAU”, the “apparent Kd” value came to 25.7 nM under setting [3] and 22.4 nM under setting [4].

In the case of “UUGAGGUAGGAGAAGGACAGAGGCGGAAACACAAACAUGAGGAUCACCCAUGUAGGAUAUCCUACCUAACGAGGAUACCUCAAG”, the “apparent Kd” value reads like this: under setting [3], 14.7 nM; under setting [4], 26.7 nM.

As for “ACGAUGUCAGGAUAUCGAUCACGGGUCUGAAGACACGUGUUUGAGAAGGGACAUGAGGAUCACCCAUGUGUCUC”, the “apparent Kd” value under setting [3] was found to be 122 nM and the “apparent Kd” value under setting [4] came out at 314 nM.

Turning to “UGGUACUAGGGAGGAUAUGCGAAGAUACAUGAGGAUCACCCAUGUUUAAGAAUGCCGAGAGGCAACUAGAAGGCCCUAGUACCU”, the “apparent Kd” value under setting [1] came out at 8.5 nM and the “apparent Kd” value under setting [2] is 5.38 nM.

With “UUUUAAUAAUAGAAGGAGGACUUCAUGAGGAUCACCCAUGUGUUAGUACUUAGGAUAUGUAAUAACAUGAGGAUCACCCAUGUC”, the “apparent Kd” value under setting [1] was 44 nM and the “apparent Kd” value under setting [2] came out at 42.4 nM.
